Data taken from ChEMBL document CHEMBL4513216, “Probing the Open Global Health Chemical Diversity Library for Multistage-Active Starting Points for Next-Generation Antimalarials” (ACS Infect Dis, 2020).

assay: Toxicity liver stage against HepG2, at 10uM; type: cell-based; parameters: test concentration 10 uM, cell line HepG2-A16-CD81EGFP; conditions: human, HepG2-A16-CD81EGFP cells; read-out: INHIBITION
Outline: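 Uninfected HepG2-A16-CD81EGFP cells, 3 × 10^3 per well, 1536-well, plated on prespotted compound at 10 μM final, parasite-free screening media added to match infected plates; puromycin 10 μM positive, DMSO 0.5% negative; run in parallel with 48 h PbLuc assay at 37 °C, 5% CO2; viability by CellTiter-Glo luminescence, normalized to controls.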

SMILES	cytotoxicity at 10 µM [%]
CNC(=O)[C@@H]1CC[C@@H]2[C@@H](CCN2C(=O)N(C)C)O1	13.2
CN(C)C(=O)N1CC[C@]2(O)CCN(C(=O)c3ccc(C#N)nc3)C[C@@H]2C1	-51
COc1cccc(N2CC3(CCN(c4ccncn4)C3)CC2=O)c1 (centres undefined)	8.61
CCc1nccn1C1CCCN(C(=O)CCCc2ccccn2)C1 (centres undefined)	-18.7
CC(C)(CO)Nc1c(NCc2ccccc2)c(=O)c1=O	-2.96
Nc1ncnc2nc(C3CCN(C(=O)Cc4ccccc4)C3)ccc12 (centres undefined)	2.65
OCCc1cn(CC2CCCN(Cc3nccs3)C2)nn1 (centres undefined)	-6.51
Cc1ccc(C(NC(=O)CCCN2CCCCC2)C(=O)O)cc1 (centres undefined)	2.87
Cc1cc2n(n1)CC(CNC1CCN(c3ccc(F)cc3)CC1)CN2 (centres undefined)	-10.3
Cc1ccc(CN2CCn3c(C(=O)N(C)C)cnc3C2)s1	5.97
Cc1ccc(CN(CCCN2CCOCC2)Cc2cncn2C)o1	-40.3
O=C(NC1CCCC1)c1nc2c(o1)CN(C(=O)CCO)C2	5.38
O=C(N[C@@H]1CN(Cc2ccc3[nH]ccc3c2)C[C@H]1O)c1cscn1	-7.11
Cc1noc(C)c1CC(=O)N1CCCC(n2ccnc2C)C1 (centres undefined)	-4.49
c1cncc(OC[C@@]23CCC[C@@H]2CN(C2CCOCC2)C3)c1	-0.0916
Cc1cccn2cc(CNCc3cccc4c3OCCCO4)nc12	15.5
Cc1cc(C[C@@H]2COC[C@H]2NCc2ccc(C)c(C)c2)on1	8.1
Cc1ccc(NCc2cccc3cn[nH]c23)cc1OC1CCOC1 (centres undefined)	1.44
CC1CCCCN1C(=O)c1coc(COc2cccc3cnccc23)n1 (centres undefined)	-143
CCCc1ncc(CN(C)C2CCCN(CCc3ccccc3)C2)cn1 (centres undefined)	0.301
O=C(C1CCOCC1)N1CC[C@@H]2[C@H]1CCC(=O)N2c1ccccc1	5.5
CC(C)n1cnc2c1C(C(=O)NCCO)N(Cc1ccccc1)CC2 (centres undefined)	2.43

SMILES	cytotoxicity at 10 µM [%]
COCc1cc(NCc2cc(F)ccc2F)n2nccc2n1	-2.32
COc1cc(Cl)cc(CN2CCCC(N3CCCC3)C2)c1OC (centres undefined)	-3.88
Cc1cc(CNC(=O)Nc2cc(F)cc(N3CCCC3)c2)no1	-17.7
COC(=O)C(c1cc(F)ccc1F)N(C)C(=O)c1ccnc(C)n1 (centres undefined)	-0.337
Cc1nc(C2CCCN(C(=O)c3ccc(OCC4CC4)cc3)C2)no1 (centres undefined)	-7.69
CC(N1CCN(C(=O)NCc2cccc(C#N)c2)CC1)C(F)(F)F (centres undefined)	6.31
O=C(Nc1ccc(OCc2cccc(F)c2)c(F)c1)C1COCCO1 (centres undefined)	74.4
O=C(NCc1cccnc1)NC1CCC2(CCC(=O)N2CC2CC2)CC1 (centres undefined)	-114
Cc1ccc(OCC(=O)Nc2cnccc2SCCCO)cc1C	-2.35
O=C(NCCC(O)c1ccco1)c1ccccc1Br (centres undefined)	0.957
CS(=O)(=O)N1CCO[C@@H]2CCN(C(=O)c3cccs3)CC[C@H]21	-2.35
O=C1OCCN1CCOc1nc(-c2ccccc2Cl)no1	-11.3
Cc1cc(C)nc(N2CC=C[C@@H]2C(=O)NCc2ccc3c(c2)OCO3)n1	-8.49
O=C(C1CC1)N1CCN(Cc2ccncc2)c2ncccc2C1	-3.88
CCOC1CCCN(C(=O)c2[nH]nc(C(C)C)c2Br)C1 (centres undefined)	-6.78
Cc1nc(CN2CCN(C(=O)c3ccc(=O)n(C)c3)CC2)cs1	-2.95
CCCc1cc(C(=O)N2CCC3(CCCN(CCOC)C3=O)C2)cs1 (centres undefined)	-167
CSc1nccc(N2CCC(=O)N(CC3CC3)C(C(C)C)C2)n1 (centres undefined)	-2.02
CCn1nccc1CNC(=O)C1CCCO1 (centres undefined)	-2.21
O=C(CN1CC(n2cccn2)C1)NCCc1ccc(F)cc1	-14.3
CCS(=O)(=O)CCn1ccc(NC(=O)CCc2cccc(C)c2)n1	2.94
O=C(CCn1cc(Cl)cn1)N1CCC2(CC1)OCCCC2O (centres undefined)	-135

SMILES	cytotoxicity at 10 µM [%]
Cc1cc(F)cc(S(=O)(=O)NC(=O)CCc2cncc(F)c2)c1	7.78
O=C(O)c1ccccc1-c1ccc(CN2CC(O)C2)cc1	-0.363
Cc1cc(C)c(CNC(=O)NC(C)c2ccc3c(c2)CCC3)c(=O)[nH]1 (centres undefined)	27.4
O=C1N(CC2CC2)CCC12CCCN(c1ncc(F)cn1)C2 (centres undefined)	4.79
CCn1cc(C(=O)N(C)[C@@H]2CC[C@@H](N3CCCC3)[C@@H]2O)c(C)n1	5.92
CN(C)CC1CSCCCN1S(=O)(=O)Cc1cccc(F)c1 (centres undefined)	-3.63
Cc1cc(NC(=O)CN2CCCC2c2noc(C3CC3)n2)no1 (centres undefined)	-13
O=C(c1n[nH]c2c1CCC2)N1CCCC1c1nc(-c2ccccc2)no1 (centres undefined)	6.43
CN(CC1CCCCO1)C(=O)c1ccnc(OC2CCC2)c1 (centres undefined)	-7.63
CNc1nc2cn(Cc3ccc(Cl)cc3)c(=O)c-2c[nH]1	8.93
CNS(=O)(=O)c1ccc(C(=O)NCc2ccnc(OC)c2)cc1	2.86
Cc1[nH]c2ccc(C(=O)N3C[C@@H](O)[C@H](N4CCOCC4)C3)cc2c1C	-21.3
Cc1nc(CCC(N)=O)cc(C2CCCCN2S(C)(=O)=O)n1 (centres undefined)	-13
O=C1CCCN1Cc1nnn2c1CN(c1ncccn1)CCC2	-0.0499
COc1ccc(CN2C[C@H](N3CCCC3=O)[C@@H]3OCCC[C@@H]32)cc1	9.51
COc1cccc(OCC2CCCN(Cc3ncc[nH]3)C2)c1 (centres undefined)	4.97
CSCC[C@@H](CO)NC(=O)c1sc(-c2ccccc2Cl)nc1C	14.3
CNC(=O)[C@@H]1C[C@@H](N)CN1C1CCN(c2ccccc2F)CC1	-53.3
CCCn1nccc1NC(=O)CN1CCn2c(nnc2C2CC2)C1	-8
Cc1cc(-c2ccc(=O)n(CCNC(=O)C3CCC3)n2)c(C)o1	-2.32
CS(=O)(=O)c1ccc(NCc2ccccc2)cn1	13.2
Cc1cc(CN2C[C@@H]3COC[C@]3(CN(C)C)C2)no1	4.81

SMILES	cytotoxicity at 10 µM [%]
CC(=O)NCC1CN(c2ccc3c(Cl)ccnc3c2F)CCO1 (centres undefined)	5.29
Cc1nocc1C(=O)N1CCCC2(CCN(c3ccsc3)C2=O)C1 (centres undefined)	-129
Cn1cc(CN2C[C@@H]3OCCN(CC4CCCC4)[C@@H]3C2)cn1	-163
Cc1ccc(S(=O)(=O)N2CCC(Cn3cc(C(C)(C)N)nn3)CC2)s1	6.74
CCN1C(=O)CC(c2cnn(C)c2)C12CCN(C(=O)c1ccoc1)CC2 (centres undefined)	9.61
NC(=O)CN1CCN(CC2CC2)c2ccccc21	3.92
O=C1CC(c2cccc(O)c2)c2sc(C(=O)O)c(-c3ccccc3)c2N1 (centres undefined)	6.33
Cc1cc(-c2cnc(NC3CC3)nc2-c2ccoc2)on1	-25.6
CC(C)Oc1cc(N2C[C@H](C3CC3)[C@@H](N)C2)nc(N)n1	-4.75
Cc1nc(CN(C)C2CCN(CC(=O)N3CCOCC3)C2)no1 (centres undefined)	-4.91
Cc1nc(CN2CCCN(CC(=O)Nc3ccncc3)CC2)no1	-7.03
Cc1nc(COCc2nc3c(o2)CN(C(=O)c2ccoc2)C3)cs1	-1.95
O=C(NCc1ccccn1)[C@@H]1CC[C@@H]2[C@@H](CCN2c2ncc(F)cn2)O1	-74.8
Cc1cc(NCC2CCCCC2)n2ncnc2n1	-2.1
Cc1ccc(N2CC[C@@H](NC(=O)c3cnccn3)[C@H](O)C2)nn1	-6.79
CCn1c(C)cc(-c2csc(Cn3ccc(=O)[nH]c3=O)n2)c1C	10.2
CC(SCCC(=O)NC(N)=O)c1ccccc1F (centres undefined)	5.87
CCOCc1ncn2c1CN(S(=O)(=O)c1cccs1)CC2	0.719
CN(C)C[C@@H]1OC[C@H]2CN(Cc3ccoc3)CC[C@H]21	-131
CN(C(=O)c1cnc(N2CCOCC2)nc1)C1Cc2ccccc2C1	-3.97
O=C(Cn1ccnc1)N1C[C@@H]2CC[C@H](Oc3ccccc3Cl)[C@@H]2C1	11.9
CC(C)Cc1ncc2c(n1)CN(c1nc(N(C)C)nc3c1CCCC3)C2	2.27

SMILES	cytotoxicity at 10 µM [%]
Cc1nn(C)c(C)c1C1CCCN1Cc1nc2ccccc2o1 (centres undefined)	-20.6
Cc1cc(C(=O)NCc2ccc(F)cc2)nc(C2CCCN2C)n1 (centres undefined)	-28.7
CC(C)Cn1ccc2c(NC(=O)c3n[nH]c4c3CCC4)cccc21	7.33
CC(=O)c1cc(C(=O)N2CCC(CC(C)C)C2)c(=O)[nH]c1C (centres undefined)	4.4
CSc1ccc(CCNC(=O)Cc2c(C)n[nH]c2C)cc1	1.02
COCC(=O)N1CCC2(CCN(Cc3ccccn3)CC2)CC1	-6.62
Cc1cc(NC(=O)NCc2cccnc2OC2CCCC2)n(C)n1	-1.07
COCCN1C(=O)CCC12CCN(C(=O)CC1CC1)CC2	3.73
CCn1cc(S(=O)(=O)Nc2nc3c(s2)CC(C)CC3)cn1 (centres undefined)	9.88
CC(C)(C)c1cn2nc(N3CCCC3Cn3cccn3)sc2n1 (centres undefined)	-23.8
CN(C)S(=O)(=O)N1CCCC1C(=O)N1CCSCC1 (centres undefined)	6.67
CCc1ncc(C(=O)NC(C)(C)CC)s1	-0.343
COC(=O)c1cccc(-c2nc(CC3CCN(C)CC3)no2)c1	-1.6
CCCC(C)(C)NC(=O)CCN1CCOC1=O	-8.94
O=C(CCN1CCCC1c1cccc2c1OCCO2)N1CCOCC1 (centres undefined)	25.6
CN1CC2(CCN(Cc3ccoc3)CC2)COc2ccccc2S1(=O)=O	-1.48
CCn1nc(C)c2nc(C(C)C)nc(N3CCCCC3)c21	-7.67
Cc1ccsc1-c1cccc(-c2ccn(CC3CCNC3)n2)c1 (centres undefined)	-0.288
COCc1cc(NCCc2ccc(OC)cc2)n2nccc2n1	0.266
CN(Cc1cn[nH]c1-c1ccc(F)cc1)C(=O)CCC1CC1	9.12
C[C@H]1C[C@H]2CN(C(=O)CCOc3ccccc3)CC[C@H]2O1	-69.3
